These results are taken from ChEMBL document CHEMBL1142192, “Natural polymorphisms in the human immunodeficiency virus type 2 protease can accelerate time to development of resistance to protease inhibitors” (Antimicrob Agents Chemother, 2007).

Common to all, as to type: functional, organism-based
Assay [1] deals with Human immunodeficiency virus 2. Put plainly: Antiviral activity against HIV2 isolate CBL20, CBL23, MVP15132 with […] and L99F mutation in CBMCs. In outline: (§1)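 PI-selected variants were obtained by weekly culture passage with escalating drug, 0.05 μM rising to 0.25–10 μM, and phenotyped at week 38. Cord blood mononuclear cells were infected for 2 h and plated onto fivefold drug dilutions from 0.00064 to 10 μM at 37°C, 5% CO₂. Cells were refed with drug on day 3. Day-7 culture-fluid RT activity gave IC50. Means come from at least two experiments, each in duplicate. Fold change is relative to wild-type virus.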

For assay [2], the system named is Human immunodeficiency virus 2. Put plainly: Antiviral activity against wild type HIV2 in CBMCs. In outline:
(§2)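 Cord blood mononuclear cells were infected for 2 h with wild-type virus (HIV-1: subtype B clinical isolate 5512; HIV-2: isolates CBL-20, CBL-23, MVP-15132). Cells were plated onto fivefold drug dilutions (0.00064–10 μM) at 37°C, 5% CO₂, and refed with drug-containing medium on day 3. RT enzyme assay was run on day 7, and IC₅₀ fitted. Means of ≥2 independent experiments, each in duplicate.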

Assay [3] deals with Human immunodeficiency virus 2. Put plainly: Antiviral activity against HIV2 isolate CBL20, CBL23, MVP15132 with 150V mutation in CBMCs. In outline:
as §1

For assay [4], the system named is Human immunodeficiency virus 1. Put plainly: Antiviral activity against HIV1 isolate 5512 with D30N, […] and […] mutation in CBMCs. In outline:
as §1

Assay [5] concerns Human immunodeficiency virus 1. Put plainly: Antiviral activity against wild type HIV1 in CBMCs. In outline: as §2
The test system of assay [6] is Human immunodeficiency virus 1. Put plainly: Antiviral activity against HIV1 isolate 5512 with M36I/M and V82T mutation in CBMCs. The gist of the method:
as §1

For assay [7], the system named is Human immunodeficiency virus 2. Put plainly: Antiviral activity against HIV2 isolate CBL20, CBL23, MVP15132 with […] and […] mutation in CBMCs. In outline: as §1
For assay [8], the system named is Human immunodeficiency virus 2. Put plainly: Antiviral activity against HIV2 isolate CBL20, CBL23, MVP15132 with 182L mutation in CBMCs. In outline:
as §1

In assay [9] the test system is Human immunodeficiency virus 2. Put plainly: Antiviral activity against HIV2 isolate CBL20, CBL23, MVP15132 with […] and L90M mutation in CBMCs. The gist of the method: as §1
The test system of assay [10] is Human immunodeficiency virus 1. Put plainly: Antiviral activity against HIV1 isolate 5512 with […] and M46L mutation in CBMCs. In outline:
as §1

Assay [11] has as its system Human immunodeficiency virus 2. Put plainly: Antiviral activity against HIV2 isolate CBL20, CBL23, MVP15132 with 154M mutation in CBMCs. The gist of the method: as §1
Assay [12] has as its system Human immunodeficiency virus 2. Put plainly: Antiviral activity against HIV2 isolate CBL20, CBL23, MVP15132 with V62A and L99F mutation in CBMCs. The gist of the method: as §1
In assay [13] the test system is Human immunodeficiency virus 2. Put plainly: Antiviral activity against HIV2 isolate CBL20, CBL23, MVP15132 with 182F mutation in CBMCs. The gist of the method:
as §1

Structures are written as SMILES.

With `CC(C)CN(C[C@@H](O)[C@H](Cc1ccccc1)NC(=O)O[C@H]1CCOC1)S(=O)(=O)c1ccc(N)cc1` [AMPRENAVIR], the IC50 (as a rule, the concentration at which inhibition is half-maximal) is greater than 10000 nM in [1]; 440 nM in assay [2]; greater than 10000 nM in [3]; 19 nM in [4]; 26 nM in assay [5]; 3 nM in [6]. The concentration for half-maximal inhibition (IC50) in [7] is greater than 10000 nM; in assay [8], 528 nM; in [9] it was greater than 10000 nM; in [10], 116 nM; in assay [11], greater than 10000 nM; in assay [12], 98 nM. The compound further displayed an IC50 in assay [13] of 965 nM.

Turning to `CC(C)(C)NC(=O)[C@@H]1CN(Cc2cccnc2)CCN1C[C@@H](O)C[C@@H](Cc1ccccc1)C(=O)N[C@H]1c2ccccc2C[C@H]1O` [INDINAVIR], the IC50 came out at 825 nM in assay [1]; 16 nM in [2]; 72 nM in [3]; 25 nM in assay [4]; 27 nM in assay [5]; 14 nM in [6]. Moreover, the IC50 was found to be 388 nM in assay [7]; 64 nM in [8]; 1110 nM in assay [9]; 45 nM in assay [10]; 236 nM in [11]; 143 nM in assay [12]. This compound also registered a half-maximal inhibitory concentration (IC50) in assay [13] of 544 nM.

For `Cc1cccc(C)c1OCC(=O)N[C@@H](Cc1ccccc1)[C@@H](O)C[C@H](Cc1ccccc1)NC(=O)[C@H](C(C)C)N1CCCNC1=O` [LOPINAVIR], the IC50 in assay [1] is 414 nM; in [2], 4 nM; in assay [3] it was 203 nM; in assay [5], 2 nM; in [6], 7 nM; in [7] it was 375 nM. Moreover, the half-maximal inhibitory concentration (IC50) in assay [8] amounted to 75 nM; in assay [9], 524 nM; in [10], 1 nM; in [11], 481 nM; in [12], 496 nM; in [13] it was 145 nM.

Take `Cc1c(O)cccc1C(=O)N[C@@H](CSc1ccccc1)[C@H](O)CN1C[C@H]2CCCC[C@H]2C[C@H]1C(=O)NC(C)(C)C` [NELFINAVIR]: the IC50 is 2240 nM in [1]; 64 nM in assay [2]; 132 nM in [3]; 677 nM in [4]; 14 nM in assay [5]; 10 nM in [6]. Further, the IC50 in assay [7] worked out at 1750 nM; in assay [8], 106 nM; in assay [9] it was 2560 nM; in assay [10], 31 nM; in [11], 624 nM; in assay [12] it was 961 nM. Moreover, the concentration for half-maximal inhibition (IC50) in [13] was found to be 244 nM.

`CCC[C@@]1(CCc2ccccc2)CC(O)=C([C@H](CC)c2cccc(NS(=O)(=O)c3ccc(C(F)(F)F)cn3)c2)C(=O)O1` [TIPRANAVIR]: the IC50 is 2910 nM in [1]; 160 nM in assay [2]; 316 nM in [3]; 1 nM in [4]; 92 nM in assay [5]; 192 nM in [6]. The IC50 in assay [7] is 2030 nM; in assay [8], 4440 nM; in [9], 145 nM; in [10] it was 42 nM; in assay [11] it was 1110 nM; in [12], 524 nM. Moreover, it took 306 nM to reach half-maximal inhibition in assay [13] (IC50).
